We go through 30 compounds from ChEMBL document CHEMBL4619765 (J Nat Prod, 2020).

A short description of series [1]: Inhibition of complex 1 in bovine heart mitochondrial membranes in presence of NADH. On the set-up: species or system Bos taurus.
In series [2] the test system is PNT2. In words: Cytotoxicity against human PNT2 cells assessed as reduction in cell viability at 1 uM after 48 hrs by acridine orange/DAPI staining based assay. Particulars: pnt2, 48 h. A digest of the protocol: (§1)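 Cells trypsinized, pelleted, resuspended in PBS and stained with acridine orange/DAPI; viability and cell count read on an NC-3000 image cytometer. n = 4 treated, n = 10 control; mean ± S.E.M.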

Series [3] has as its system LNCaP C4-2B. In words: Antiproliferative activity against human C4-2B cells at 1 uM after 150 hrs. It counts as functional, cell-based. In short, it runs like this: (§2)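 Seeded at 1,000 cells/well in RPMI 1640 with 10% FBS, 25 mM HEPES and 1 mM pyruvate; after 24 h, 1 μM rotenoid (ethanolic stock diluted in medium) or ethanol-only control added. Growth followed by live-cell imaging as confluence (% well area covered) until untreated control reached confluence; value at 150 h of treatment. Eight replicates per condition, mean ± S.E.M.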

The test system of series [4] is LNCaP C4-2B. In words: Cytotoxicity against human C4-2B cells assessed as reduction in cell viability at 1 uM after 48 hrs by acridine orange/DAPI staining based assay. It counts as functional. A digest of the protocol:
as §1

In series [5] the test system is LNCaP C4-2. In words: Inhibition of complex 1 in human C4-2 cells assessed as reduction in oxygen rate at 1 uM incubated for 1 hr followed by rotenone and antimycin addition. In kind it is cell-based. A digest of the protocol: (§3)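 Cells seeded at 20,000/well on poly-L-lysine-coated Seahorse XF96 plates for 16 h, then moved into carbonate-free RPMI assay buffer (4.5 g/L glucose, pyruvate, GlutaMAX, pH 7.4). […] Rotenone-insensitive rate subtracted and traces normalized to 100% pre-addition. n = 6 treated, 16 controls; mean ± S.E.M.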

Series [6] concerns PNT2. The series is described as follows: Inhibition of complex 1 in human PNT2 cells assessed as reduction in oxygen rate at 1 uM incubated for 1 hr followed by rotenone and antimycin addition. It counts as cell-based. A digest of the protocol:
as §3

Series [7] has as its system LNCaP C4-2. The series is described as follows: Antiproliferative activity against human C4-2 cells at 1 uM after 150 hrs. It counts as functional, cell-based. A digest of the protocol: as §2
The subject of series [8] is LNCaP C4-2. In words: Cytotoxicity against human C4-2 cells assessed as reduction in cell count at 1 uM after 48 hrs by acridine orange/DAPI staining based assay. It counts as functional. In short, it runs like this:
as §1

The subject of series [9] is PNT2. The series is described as follows: Inhibition of cell proliferation in human PNT2 cells at 1 uM after 150 hrs. In kind it is cell-based. Particulars: pnt2, 150 h. In short, it runs like this: as §2
For series [10], the system named is LNCaP C4-2. In words: Cytotoxicity against human C4-2 cells assessed as reduction in cell viability at 1 uM after 48 hrs by acridine orange/DAPI staining based assay. It counts as functional. In short, it runs like this:
as §1

Series [11] deals with LNCaP C4-2B. In words: Inhibition of complex 1 in human C4-2B cells assessed as reduction in oxygen rate at 1 uM incubated for 1 hr followed by rotenone and antimycin addition. In kind it is cell-based. In short, it runs like this:
as §3

The subject of series [12] is LNCaP C4-2B. In words: Cytotoxicity against human C4-2B cells assessed as reduction in cell count at 1 uM after 48 hrs by acridine orange/DAPI staining based assay. In kind it is functional. A digest of the protocol:
as §1

The test system of the next series is MEF. In words: Cytotoxicity against PTEN-deficient MEF at 0.5 uM after 24 hrs by MTT assay relative to control. Particulars: mouse. In kind it is cell-based. (In general: Tetrazolium dyes change colour on reduction, which living cells bring about.)
For series [13], the system named is PNT2. In words: Cytotoxicity against human PNT2 cells assessed as reduction in cell count at 1 uM after 48 hrs by acridine orange/DAPI staining based assay. Particulars: pnt2, 48 h. A digest of the protocol:
as §1

For the next series, the system named is LNCaP. The series is described as follows: Cytotoxicity against human LNCAP cells. To be noted: read-out: ED50 (the source's name). It counts as functional.

Active and inactive are the calls of the source. The rule behind the calls is not given here.

For orientation: IC50 means the point on the concentration scale where inhibition reaches its midpoint. For `COc1cc2c(cc1OC)[C@@H]1[C@H](O)c3ccc4c(c3O[C@@H]1CO2)C=CC(C)(C)O4`, the IC50 in series [1] came out at 14.6 nM.
Still for that read-out and setting: as for `COc1cc2c(cc1OC)[C@]1(O)C(=O)c3ccc4c(c3O[C@@H]1CO2)C[C@H](C(C)(O)CO)O4` (stereo not given in full), the figure is above 10000 nM.
On the same count and under the same terms, with `C=C(C)CCc1c(O)ccc2c1O[C@@H]1COc3cc(OC)c(OC)cc3[C@@H]1C2=O` the figure was 572 nM; with `COc1cc2c(cc1OC)[C@]1(O)[C@H](O)c3ccc4c(c3O[C@@H]1CO2)C[C@H](C(C)(C)O)O4`, above 10000 nM.
`COc1cc2c(cc1OC)[C@]1(O)[C@H](O)c3ccc4c(c3O[C@@H]1CO2)C=CC(C)(C)O4`: the IC50 in series [1] stood at 135 nM.
Still for that read-out and setting: as for `C=C(C)[C@H]1Cc2c(ccc3c2O[C@@H]2COc4cc(OC)c(OC)cc4[C@]2(O)[C@@H]3O)O1`, the figure is 125 nM.
As to `COc1cc2c(cc1OC)[C@@H]1C(=O)c3ccc4c(c3O[C@@H]1CO2)C[C@H](C(C)(O)CO)O4` (stereo not given in full), the Activity result in the series on PNT2 [2] and in the series on PNT2 [9] was “Non-Toxic” throughout. For the same compound, the result in the series with LNCaP C4-2B [3], in the series on LNCaP C4-2 [7] and with LNCaP C4-2 [8] was Active. Moreover, the result in the series with LNCaP C4-2B [4] and with LNCaP C4-2 [10] was inactive. The inhibition result in the series with LNCaP C4-2 [5], in the series with PNT2 [6] and in the series with LNCaP C4-2B [11] was “Active” throughout. The IC50 in series [1] came out at 1800 nM.
Take `C=C(CO)[C@H]1Cc2c(ccc3c2O[C@@H]2COc4cc(OC)c(OC)cc4[C@@H]2[C@@H]3O)O1`: the IC50 in series [1] came to 458 nM.
In the case of `C=C(CO)[C@H]1Cc2c(ccc3c2O[C@@H]2COc4cc(OC)c(OC)cc4[C@]2(O)[C@@H]3O)O1`, in series [1], the IC50 was above 10000 nM.
For `C=C(C)[C@H]1Cc2c(ccc3c2O[C@@H]2COc4cc(OC)c(OC)cc4[C@@H]2[C@@H]3O)O1`, the IC50 in [1] was 11.4 nM.
As for `COc1cc2c(cc1OC)[C@]1(O)[C@H](O)c3ccc4c(c3O[C@@H]1CO2)C[C@H](C(C)(O)CO)O4` (stereo not given in full), in series [1], the IC50 was above 10000 nM.
For `COc1cc2c(cc1OC)[C@@H]1[C@H](O)c3ccc4c(c3O[C@@H]1CO2)C[C@H](C(C)(C)O)O4`, the IC50 in series [1] came to 750 nM.
Take `C=C(C)C(=O)Cc1c(O)ccc2c1O[C@@H]1COc3cc(OC)c(OC)cc3[C@]1(O)C2=O`: the IC50 in series [1] is above 10000 nM.
On the same count and under the same terms, with `C=C(C)C(=O)Cc1c(O)ccc2c1O[C@@H]1COc3cc(OC)c(OC)cc3[C@@H]1C2=O` the figure was 2570 nM.
As for `COc1cc2c(cc1OC)[C@]1(O)C(=O)c3ccc4c(c3O[C@@H]1CO2)C[C@H](C(C)(C)O)O4`, in series [1], the IC50 is above 10000 nM.
Take `COc1cc2c(cc1OC)[C@@H]1C(=O)c3ccc4c(c3O[C@@H]1CO2)C(O)C(O)C(C)(C)O4` (mixture of isomers): the 50% inhibitory concentration (IC50) in series [1] was 5310 nM.
Still for that read-out and setting: with `COc1cc2c(cc1OC)[C@@H]1C(=O)c3ccc4c(c3O[C@@H]1CO2)CCC(C)(CO)O4` (mixture of isomers) the figure was 195 nM.
Consider `COc1cc2c(cc1OC)[C@@H]1C(=O)c3ccc4c(c3O[C@@H]1CO2)C[C@H](C(C)CO)O4` (mixture of isomers), for which the Activity entry in the series with PNT2 [2] and in the series with PNT2 [9] was “Non-Toxic” in each case. Further, the outcome with LNCaP C4-2B [3], in the series on LNCaP C4-2 [7], in the series with LNCaP C4-2 [8] and in the series with LNCaP C4-2B [12] was Active. Also, the result in the series with LNCaP C4-2B [4] and with LNCaP C4-2 [10] was inactive. Besides, the inhibition entry with LNCaP C4-2 [5], with PNT2 [6] and in the series with LNCaP C4-2B [11] was “Active” each time. Besides, the IC50 in series [1] was 228 nM.
Take `COc1cc2c(cc1OC)[C@]1(O)C(=O)c3ccc4c(c3O[C@@H]1CO2)C[C@H](C(C)CO)O4` (mixture of isomers): the IC50 in series [1] was found to be 3580 nM.
On to `COc1cc2c(cc1OC)[C@@H]1[C@H](O)c3ccc4c(c3O[C@@H]1CO2)C[C@H](C(C)CO)O4` (mixture of isomers), for which the IC50 in series [1] is 460 nM.
In the case of `COc1cc2c(cc1OC)[C@]1(O)[C@H](O)c3ccc4c(c3O[C@@H]1CO2)C[C@H](C(C)CO)O4` (mixture of isomers), the IC50 in [1] was determined as 2930 nM.
In the case of `COc1cc2c(cc1OC)[C@@H]1[C@H](O)c3ccc4c(c3O[C@@H]1CO2)C[C@H](C(C)(O)CO)O4` (mixture of isomers), in [1], the 50% inhibitory concentration (IC50) stood at 4570 nM.
On the same count and under the same terms, with `COc1cc2c(cc1OC)[C@@H]1C(=O)c3ccc4c(c3O[C@@H]1CO2)CC(O)C(C)(C)O4` (mixture of isomers) the figure was 850 nM; with `C=C(CO)[C@H]1Cc2c(ccc3c2O[C@@H]2COc4cc(OC)c(OC)cc4[C@]2(O)C3=O)O1` [DABINOL], 3810 nM.
In the case of `COc1cc2c(cc1OC)[C@@H]1C(=O)c3ccc4c(c3O[C@@H]1CO2)C[C@H](C(C)(C)O)O4` [DALPANOL], the Activity result in the series with PNT2 [2] and in the series with PNT2 [9] was “Non-Toxic” in each case. The outcome in the series with LNCaP C4-2B [3], in the series on LNCaP C4-2 [7] and with LNCaP C4-2 [8] was Active. In addition, the outcome with LNCaP C4-2B [4] and in the series with LNCaP C4-2 [10] was inactive. For the same compound, the inhibition result in the series with LNCaP C4-2 [5], in the series on PNT2 [6] and with LNCaP C4-2B [11] was “Active” in each case. For the same compound, in series [1], the concentration for half-maximal inhibition (IC50) turned out to be 652 nM.
In turn, `COc1cc2c(cc1OC)[C@@H]1C(=O)c3ccc4c(c3O[C@@H]1CO2)C=CC(C)(C)O4` [DEGUELIN] yielded an Activity in the series on MEF of 70%. The half-maximal inhibitory concentration (IC50) in series [1] was 10.6 nM.
As to `C=C(C)[C@H]1Cc2c(ccc3c2O[C@@H]2COc4cc(OC)c(OC)cc4[C@]2(O)C3=O)O1` [ROTENOLONE], the 50% inhibitory concentration (IC50) in series [1] came to 130 nM.
For `C=C(C)[C@H]1Cc2c(ccc3c2O[C@@H]2COc4cc(OC)c(OC)cc4[C@@H]2C3=O)O1` [ROTENONE], the results for the Activity result with PNT2 [2], with PNT2 [9] and with PNT2 [13] were “Non-Toxic”, “Non-Toxic” and “Toxic”, respectively. The result in the series on LNCaP C4-2B [3], in the series with LNCaP C4-2 [7], in the series with LNCaP C4-2 [8] and with LNCaP C4-2B [12] was Active. The outcome in the series on LNCaP C4-2B [4] and with LNCaP C4-2 [10] was inactive.
On to `COc1cc2c(cc1OC)[C@@H]1C(=O)c3ccc(O)c(CC=C(C)C)c3O[C@@H]1CO2` [ROTENONIC ACID], for which the 50% inhibitory concentration (IC50) in [1] amounted to 1090 nM.
As for `COc1cc2c(cc1OC)[C@]1(O)C(=O)c3ccc4c(c3O[C@@H]1CO2)C=CC(C)(C)O4` [TEPHROSIN], in the series on LNCaP, the EC50 lay within 300 to 700 nM.
